Source: PubChem BioAssay AID488775 (The Scripps Research Institute Molecular Screening Center, 2010)
Active and inactive are the calls of the source.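 How the source made its calls: active means inhibition of the reporter signal above 10%; inactive means the rest.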

System: GAL4DBD-VP16 transactivation domain fusion (Human herpesvirus 1 VP16)
Experiment: suppression of VP16-driven UAS luciferase – cell-based, luminescence, HEK293T, powder samples, counter-screen for LRH1 inverse agonist project, confirmation (AID 488775)
Details: HEK293T GAL4-VP16 UAS-luciferase reporter, 18-24 h; at 5 µM; active compounds read high
Method in brief: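 assay system = HEK293T cells with GAL4–VP16 fusion and UAS-luciferase reporter | compound = one dose, 5 µM nominal | signal = luminescence from luciferase | read-out = percent inhibition from averaged fold change relative to DMSO vehicle wells | control set = DMSO vehicle-treated cells as reference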

SMILES | inhibition
CC(C)Cn1c(=O)cc(N2CCN(c3cccc(C(F)(F)F)c3)CC2)[nH]c1=O | 8% (inactive)
O=c1cc(N2CCN(c3ccccc3)CC2)[nH]c(=O)n1Cc1ccc(F)cc1 | -5% (inactive)
CC1CCN(c2cc(=O)n(Cc3ccc(F)cc3)c(=O)[nH]2)CC1 | -7% (inactive)
O=c1cc(N2CCN(c3cccc(Cl)c3)CC2)[nH]c(=O)[nH]1 | 3% (inactive)
O=c1cc(N2CCN(c3ccc(C(F)(F)F)cc3)CC2)[nH]c(=O)n1C1CCCCC1 | -5% (inactive)
O=c1cc(N2CCN(c3cccc(C(F)(F)F)c3)CC2)n(Cc2ccccc2)c(=O)n1C1CCCCC1 | -1% (inactive)
O=c1cc(N2CCCCC2)[nH]c(=O)n1C1CCCCC1 | 0% (inactive)
CCOC(=O)N1CCN(c2cc(=O)n(C3CCCCC3)c(=O)[nH]2)CC1 | -6% (inactive)
CCn1c(=O)cc(N2CCN(c3ccccc3)CC2)[nH]c1=O | -7% (inactive)
O=c1cc(N2CCC(Cc3ccccc3)CC2)[nH]c(=O)n1C1CCCCC1 | 26%
O=c1cc(N2CCN(c3ccccn3)CC2)[nH]c(=O)n1C1CCCCC1 | -8% (inactive)
O=c1cc(N2CCOCC2)[nH]c(=O)n1C1CCCCC1 | 9% (inactive)
O=c1cc(N2CCN(c3ccccc3C(F)(F)F)CC2)[nH]c(=O)n1C1CCCCC1 | 14%
O=c1cc(N2CCCC2)[nH]c(=O)n1C1CCCCC1 | -6% (inactive)
O=C(c1ccco1)N1CCN(c2cc(=O)n(C3CCCCC3)c(=O)[nH]2)CC1 | 17%
CCn1c(=O)cc(N2CCN(c3ccc(F)cc3)CC2)[nH]c1=O | -7% (inactive)
CCn1c(=O)cc(N2CCN(c3cccc(C(F)(F)F)c3)CC2)[nH]c1=O | 1% (inactive)
O=C(c1ccccc1)N1CCN(c2cc(=O)n(C3CCCCC3)c(=O)[nH]2)CC1 | 8% (inactive)
CCn1c(=O)cc(N2CCN(c3cccc(Cl)c3)CC2)[nH]c1=O | 5% (inactive)
O=c1cc(N2CCN(c3cc(C(F)(F)F)ccn3)CC2)[nH]c(=O)n1C1CCCCC1 | -12% (inactive)
O=c1cc(N2CCN(c3cccc(C(F)(F)F)c3)CC2)[nH]c(=O)n1-c1ccccc1 | -3% (inactive)

SMILES | inhibition
N#CCn1c(N2CCN(c3cccc(C(F)(F)F)c3)CC2)cc(=O)n(C2CCCCC2)c1=O | 2% (inactive)
O=c1cc(N2CCN(c3ccc(F)cc3F)CC2)[nH]c(=O)n1C1CCCCC1 | 26%
COC(=O)C1CCN(c2cc(=O)n(C3CCCCC3)c(=O)[nH]2)CC1 | -12% (inactive)
Cc1cc(C)cc(N2CCN(c3cc(=O)n(C4CCCCC4)c(=O)[nH]3)CC2)c1 | -6% (inactive)
C=CCn1c(=O)cc(N2CCN(c3cccc(C(F)(F)F)c3)CC2)[nH]c1=O | 1% (inactive)
CCn1c(=O)cc(N2CCN(Cc3ccccc3)CC2)[nH]c1=O | -10% (inactive)
O=c1cc(N2CCc3ccccc32)[nH]c(=O)n1C1CCCCC1 | -11% (inactive)
O=c1cc(N2CCN(C3CCCCC3)CC2)[nH]c(=O)n1C1CCCCC1 | 0% (inactive)
O=c1cc(N2CCN(c3cccc(C(F)(F)F)n3)CC2)[nH]c(=O)n1C1CCCCC1 | 3% (inactive)
Cn1c(=O)cc(N2CCN(c3cccc(Cl)c3)CC2)[nH]c1=O | -1% (inactive)
O=c1cc(N2CCN(c3cccc(C(F)(F)F)c3)CC2)[nH]c(=O)n1C1CCCCC1 | -6% (inactive)
C=CCn1c(N2CCN(c3cccc(C(F)(F)F)c3)CC2)cc(=O)n(C2CCCCC2)c1=O | 20%
O=c1cc(N2CCN(c3nc(-c4ccccc4)ns3)CC2)[nH]c(=O)n1C1CCCCC1 | -27% (inactive)
O=c1cc(N2CCN(CCN3CCOCC3)CC2)[nH]c(=O)n1C1CCCCC1 | 26%
CCn1c(=O)cc(N2CCN(C(=O)c3ccco3)CC2)[nH]c1=O | 0% (inactive)
O=c1cc(N2CCN(c3cccc(C(F)(F)F)c3)CC2)[nH]c(=O)n1Cc1ccccc1 | 6% (inactive)
Cn1c(=O)cc(N2CCN(c3ccc(F)cc3)CC2)[nH]c1=O | -13% (inactive)
O=c1cc(N2CCN(c3ncccc3C(F)(F)F)CC2)[nH]c(=O)n1C1CCCCC1 | 13%
O=c1cc(N2CCN(C(c3ccccc3)c3ccccc3)CC2)[nH]c(=O)n1C1CCCCC1 | 11% (inactive)
CC1CCN(c2cc(=O)n(C3CCCCC3)c(=O)[nH]2)CC1 | 6% (inactive)

The next lines start with the values.

inhibition | SMILES
17% | Cc1ccc(C)n1CCN1CCN(c2cc(=O)n(C3CCCCC3)c(=O)[nH]2)CC1
0% (inactive) | CCN1CCN(c2cc(=O)n(C3CCCCC3)c(=O)[nH]2)CC1
7% (inactive) | O=c1cc(N2CCN(c3ccnc4cc(Cl)ccc34)CC2)[nH]c(=O)n1C1CCCCC1
-5% (inactive) | O=c1cc(N2CCN(Cc3ccc4c(c3)OCO4)CC2)[nH]c(=O)n1C1CCCCC1
-16% (inactive) | O=c1cc(N2CCN(c3ccccc3)CC2)[nH]c(=O)n1C1CCCCC1
-4% (inactive) | O=c1cc(N2CCN(Cc3ccc(Cl)cc3)CC2)[nH]c(=O)n1C1CCCCC1
0% (inactive) | Cc1ccc(Cl)cc1N1CCN(c2cc(=O)n(C3CCCCC3)c(=O)[nH]2)CC1
1% (inactive) | O=c1cc(N2CCN(c3cccc(Cl)c3)CC2)[nH]c(=O)n1C1CCCCC1
-4% (inactive) | O=c1cc(N2CCN(c3nccc4occc34)CC2)[nH]c(=O)n1C1CCCCC1
-48% (inactive) | C=CCN1CCN(c2cc(=O)n(C3CCCCC3)c(=O)[nH]2)CC1
1% (inactive) | COc1ccc(N2CCN(c3cc(=O)n(C4CCCCC4)c(=O)[nH]3)CC2)cc1
1% (inactive) | O=c1cc(N2CCN(c3cc(Cl)cc(Cl)c3)CC2)[nH]c(=O)n1C1CCCCC1
-9% (inactive) | O=c1cc(N2CCN(c3ccc(F)cc3)CC2)[nH]c(=O)n1C1CCCCC1
1% (inactive) | O=c1cc(N2CCN(c3ccccc3Cl)CC2)[nH]c(=O)n1C1CCCCC1
-7% (inactive) | O=c1cc(N2CCN(c3cccc(Cl)n3)CC2)[nH]c(=O)n1C1CCCCC1
-4% (inactive) | O=c1cc(N2CCN(c3cccc(Br)c3)CC2)[nH]c(=O)n1C1CCCCC1
-5% (inactive) | O=c1cc(N2CCN(c3cccc(Cl)c3Cl)CC2)[nH]c(=O)n1C1CCCCC1
16% | O=c1cc(N2CCN(c3ncccc3Cl)CC2)[nH]c(=O)n1C1CCCCC1
